Test results from ChEMBL document CHEMBL3817827, “5-Substituted 3-chlorokenpaullone derivatives are potent inhibitors of Trypanosoma brucei bloodstream forms” (Bioorg Med Chem, 2016).
Calls of active or inactive are those of the source. The rule behind the calls is not given here.

How the values were obtained:
Trypanosoma brucei = assay: Inhibition of Trypanosoma brucei recombinant His-tagged TryS expressed in Escherichia coli BL21 (DE3) assessed as residual enzyme activity by measuring inorganic phosphate release at 30 uM after 15 mins by malachite green dye based end-point assay
Summary of the method: (§1)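 His-tagged TryS expressed in E. coli BL21(DE3), Ni-NTA then gel filtration/ion exchange purified. Reaction buffer: 100 mM HEPES pH 7.4, 5 mM DTT, 10 mM MgSO4, 0.5 mM EDTA, 9 mM NaCl, 10% DMSO; 150 µM ATP, 2 mM spermidine; glutathione 0.05 (Tb), 0.57 (Tc), 0.25 mM (Li). Stopped at 15 min, malachite green phosphate read at 650 nm, blank-corrected versus DMSO; screen at 30 µM, IC50 if >50% inhibition.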

[1] = Inhibition of Trypanosoma cruzi recombinant His-tagged TryS expressed in Escherichia coli BL21 (DE3) assessed as inorganic phosphate release after 15 mins by malachite green dye based end-point assay; summary of the method: as §1
[2] = Inhibition of Leishmania infantum recombinant His-tagged TryS expressed in Escherichia coli BL21 (DE3) assessed as inorganic phosphate release after 15 mins by malachite green dye based end-point assay; summary of the method: as §1
[3] = tested on: Trypanosoma brucei brucei; assay: Antitrypanosomal activity against bloodstream forms of Trypanosoma brucei brucei 427 stably transfected with pHD449 plasmid assessed as parasite viability at 5 uM after 24 hrs by propidium iodide staining based flow cytometry; format: functional
Trypanosoma cruzi = assay: Inhibition of Trypanosoma cruzi recombinant His-tagged TryS expressed in Escherichia coli BL21 (DE3) assessed as residual enzyme activity by measuring inorganic phosphate release at 30 uM after 15 mins by malachite green dye based end-point assay; summary of the method: as §1
Leishmania infantum = assay: Inhibition of Leishmania infantum recombinant His-tagged TryS expressed in Escherichia coli BL21 (DE3) assessed as residual enzyme activity by measuring inorganic phosphate release at 30 uM after 15 mins by malachite green dye based end-point assay; summary of the method: as §1
[4] = tested on: Trypanosoma brucei brucei; assay: Antitrypanosomal activity against bloodstream forms of Trypanosoma brucei brucei 427 stably transfected with pHD449 plasmid assessed as reduction in parasite viability after 24 hrs by propidium iodide staining based flow cytometry; format: functional, organism-based; conditions: Trypanosoma brucei, 427, 24 h
[5] = Selectivity index, ratio of EC50 for mouse J774 cells to EC50 for bloodstream forms of Trypanosoma brucei brucei 427 stably transfected with pHD449 plasmid; format: toxicity, cell-based; conditions: read-out: Ratio EC50
[6] = Aqueous solubility of compound in phosphate buffer at 0.25 mg at pH 7.4 after 48 hrs by HPLC based shake flask method; format: physicochemical
Asteroidea = assay: Inhibition of M phase starfish oocytes CDK1/cyclin B at 10 uM using histone H1 as substrate after 30 mins by scintillation counting method
Summary of the method: (§2)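 Radiometric kinase assay with 15 µM ATP, 30 min at 30 °C in buffer A (10 mM MgCl2, 1 mM EGTA, 1 mM DTT, 25 mM Tris-HCl pH 7.5, 50 µg/mL heparin); BSA 0.15 mg/mL added except for CDK2. Substrates: histone H1 (CDK1, CDK2, CDK5), CDK7/9-Tide (CDK9), RS peptide (DYRK1A, CLK1), GS-1 (GSK-3). Stopped onto P81 paper, acid-washed, scintillation counted; activity as % of DMSO control.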

[7] = target: CDK2/Cyclin A2 (Homo sapiens) (UniProt P24941+P20248); assay: Inhibition of human recombinant CDK2/cyclin A at 10 uM using histone H1 as substrate after 30 mins by scintillation counting method; format: protein-complex assay; summary of the method: as §2
[8] = target: Cyclin-dependent kinase 5/CDK5 activator 1 (Homo sapiens) (UniProt Q00535+Q15078); assay: Inhibition of human recombinant CDK5/p25 expressed in Escherichia coli at 10 uM using histone H1 as substrate after 30 mins by scintillation counting method; summary of the method: as §2
Sequence of Cyclin-dependent kinase 5/CDK5 activator 1 (Homo sapiens) (Q00535 whole entry): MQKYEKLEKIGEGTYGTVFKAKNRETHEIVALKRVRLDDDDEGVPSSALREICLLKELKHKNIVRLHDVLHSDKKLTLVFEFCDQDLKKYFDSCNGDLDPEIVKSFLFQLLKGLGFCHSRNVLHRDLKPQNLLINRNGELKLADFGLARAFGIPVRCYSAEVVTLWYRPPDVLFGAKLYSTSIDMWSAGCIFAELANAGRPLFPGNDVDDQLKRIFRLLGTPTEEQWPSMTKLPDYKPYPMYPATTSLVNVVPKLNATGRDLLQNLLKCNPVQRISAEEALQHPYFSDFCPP
Sequence of Cyclin-dependent kinase 5/CDK5 activator 1 (Homo sapiens) (Q15078 99-307 partner limits assumed): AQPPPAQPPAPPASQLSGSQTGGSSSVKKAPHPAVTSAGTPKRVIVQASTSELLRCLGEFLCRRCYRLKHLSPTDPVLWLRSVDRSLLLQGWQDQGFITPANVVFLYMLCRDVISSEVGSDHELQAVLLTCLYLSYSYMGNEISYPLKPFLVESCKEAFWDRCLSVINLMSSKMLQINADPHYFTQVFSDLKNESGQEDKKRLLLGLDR

[9] = target: CDK9/cyclin T1 (Homo sapiens) (UniProt O60563+P50750); assay: Inhibition of human recombinant CDK9/cyclinT expressed in insect cells at 10 uM using CDK7/9-Tide as substrate after 30 mins by scintillation counting method; summary of the method: as §2
[10] = target: Glycogen synthase kinase-3 (Sus scrofa) (UniProt B2LUN4+I6LNT8); assay: Inhibition of porcine brain GSK-3alpha/beta at 10 uM using GS-1 as substrate after 30 mins by scintillation counting method; summary of the method: as §2
Sus scrofa = organism: Sus scrofa; assay: Inhibition of porcine brain CK1delta/epsilon at 10 uM using CKS peptide as substrate after 30 mins by scintillation counting method
Summary of the method: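 Native porcine brain CK1δ/ε purified on axin 2-sepharose, assayed with 0.67 µg CKS peptide and 15 µM ATP, 30 min at 30 °C; phosphate incorporation captured on P81 paper, counted by scintillation, expressed as % of activity without inhibitor.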

[11] = target: Dual specificity protein kinase CLK1 (Mus musculus) (UniProt P22518); assay: Inhibition of GST-tagged mouse recombinant CLK1 expressed in Escherichia coli at 10 uM after 30 mins by scintillation counting method; summary of the method: as §2
Sequence of Dual specificity protein kinase CLK1 (Mus musculus) (P22518 whole entry, looked up): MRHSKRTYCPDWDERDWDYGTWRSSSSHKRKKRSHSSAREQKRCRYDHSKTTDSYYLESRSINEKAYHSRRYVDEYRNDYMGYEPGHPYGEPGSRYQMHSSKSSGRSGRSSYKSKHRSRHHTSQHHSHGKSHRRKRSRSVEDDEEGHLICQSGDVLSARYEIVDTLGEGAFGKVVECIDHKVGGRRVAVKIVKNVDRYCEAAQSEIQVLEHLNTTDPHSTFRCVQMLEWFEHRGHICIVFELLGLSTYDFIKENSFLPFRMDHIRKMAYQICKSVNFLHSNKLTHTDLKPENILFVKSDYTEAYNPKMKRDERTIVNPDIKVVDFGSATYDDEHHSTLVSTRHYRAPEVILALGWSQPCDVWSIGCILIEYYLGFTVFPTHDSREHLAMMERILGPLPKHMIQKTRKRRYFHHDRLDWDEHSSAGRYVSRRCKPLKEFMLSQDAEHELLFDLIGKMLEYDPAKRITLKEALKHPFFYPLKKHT

[12] = target: Dual specificity tyrosine-phosphorylation-regulated kinase 1A (Homo sapiens) (UniProt Q13627); assay: Inhibition of GST-tagged human recombinant DYRK1A expressed in Escherichia coli at 10 uM after 30 mins by scintillation counting method; summary of the method: as §2

SMILES | Activity (Trypanosoma brucei) [%] | IC50 [2] [µM] | Activity (Trypanosoma cruzi) [%] | Activity (Leishmania infantum) [%] | EC50 [4] [µM] | IC50 [1] [µM] | Activity [3] [%] | selectivity ratio [5] | further results
O=C(CN1C(=O)Cc2c([nH]c3ccc(Br)cc23)-c2ccc(Cl)cc21)NCc1cccnc1 | 64.8 | 11 | – | – | – | 9 | 59.4 | – | –
CNCCNC(=O)CN1C(=O)Cc2c([nH]c3ccc(C(F)(F)F)cc23)-c2ccccc21 | 70 | 0.35 | 44.5 | – | 8.3 | – | – | 1 | –
O=C(CN1C(=O)Cc2c([nH]c3ccc(Br)cc23)-c2ccc(Cl)cc21)NCc1cccc(Cl)c1 | 55.9 | 17 | – | – | 1.1 | 11 | – | 91 | –
O=C(CN1C(=O)Cc2c([nH]c3ccc(Br)cc23)-c2ccc(Cl)cc21)NCc1ccc(C(F)(F)F)cc1 | 63.5 | – | – | 55.4 | 1.8 | 9 | – | > 18 | –
O=C(CN1C(=O)Cc2c([nH]c3ccc(Br)cc23)-c2ccc(Cl)cc21)NCc1ccccn1 | 75.8 | – | 54.8 | 95.5 | – | – | 33.8 | – | –
COc1ccc(CNC(=O)CN2C(=O)Cc3c([nH]c4ccc(Br)cc34)-c3ccc(Cl)cc32)cc1 | 53.5 | 24 | – | – | 1 | 11 | – | 22 | –

The next lines start with results.

Activity (Trypanosoma brucei) [%] | IC50 [2] [µM] | Activity (Trypanosoma cruzi) [%] | Activity (Leishmania infantum) [%] | EC50 [4] [µM] | SMILES | IC50 [1] [µM] | Activity [3] [%] | selectivity ratio [5] | further results
55.3 | 23 | – | – | – | O=C(CN1C(=O)Cc2c([nH]c3ccc(Br)cc23)-c2ccc(Cl)cc21)NCc1ccccc1Cl | 11 | 53.2 | – | –
45.2 | – | 72.8 | 50 | 0.04 | O=C(CN1C(=O)Cc2c([nH]c3ccc(Br)cc23)-c2ccc(Cl)cc21)NCc1ccccc1 | – | – | 1410 | solubility thermodynamic at 48 h [6]: < 0.49 µM; inhibition (Asteroidea): inactive; inhibition [7]: inactive; inhibition [8]: inactive; inhibition [9]: inactive; inhibition [10]: inactive; inhibition (Sus scrofa): inactive; inhibition [11]: inactive; inhibition [12]: inactive
53.7 | – | – | 48.6 | 0.3 | Cc1ccc(CNC(=O)CN2C(=O)Cc3c([nH]c4ccc(Br)cc34)-c3ccc(Cl)cc32)cc1 | 9 | – | > 167 | solubility thermodynamic at 48 h [6]: < 0.48 µM
50.1 | – | – | 109 | 0.8 | O=C(CN1C(=O)Cc2c([nH]c3ccc(Br)cc23)-c2ccc(Cl)cc21)NCc1ccc(Cl)cc1 | 11 | – | > 62 | –
58 | 10 | – | – | 0.84 | O=C(CN1C(=O)Cc2c([nH]c3ccc(Br)cc23)-c2ccc(Cl)cc21)NCc1ccc(O)cc1 | 9 | – | 238 | solubility thermodynamic at 48 h [6]: < 4.8 µM
42 | 19 | – | – | 0.84 | O=C(CN1C(=O)Cc2c([nH]c3ccc(Br)cc23)-c2ccc(Cl)cc21)NCc1ccc(Cl)c(Cl)c1 | 9 | – | 12 | –
65.2 | 1.2 | 58.1 | – | – | O=C(CN1C(=O)Cc2c([nH]c3ccc(Br)cc23)-c2ccc(Cl)cc21)NCc1ccncc1 | – | 49.1 | – | –
